These results are taken from ChEMBL document CHEMBL2069210, “D-ring modified novel isosteviol derivatives: design, synthesis and cytotoxic activity evaluation” (Bioorg Med Chem Lett, 2012).

Type in all cases: functional, cell-based
A short description of experiment [1]: Antiproliferative activity against human EC9706 cells after 72 hrs by MTT assay. Conditions: EC9706, 72 h. Put shortly: (§1)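 Seeded at 5 × 10^3 cells/well and left 24 h. Medium then replaced with fresh medium holding compound over a range of concentrations, and cells incubated a further 72 h. 0.5 mg/mL MTT in PBS added for 4 h, formazan dissolved in DMSO, absorbance read at 562 nm. IC50 derived from percent inhibition across concentrations.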
(Tetrazolium assays rely on reduction of a dye to a coloured formazan, in cell work by metabolically active cells.)

Experiment [2] can be described thus: Antiproliferative activity against human ECA109 cells after 72 hrs by MTT assay. Conditions: ECa-109, 72 h. Put shortly:
as §1

Experiment [3] has as its system PC-3. In words: Antiproliferative activity against human PC3 cells after 72 hrs by MTT assay. Conditions: PC-3, 72 h. Put shortly:
as §1

Experiment [4] concerns HCT-116. In words: Antiproliferative activity against human HCT116 cells after 72 hrs by MTT assay. Conditions: HCT-116, 72 h. Put shortly:
as §1

With `CCOC(=O)[C@]1(C)CCC[C@@]2(C)[C@@H]3CC[C@@]4(C)C[C@]3(CC[C@@H]21)[C@@H](O)[C@H]4O`, the IC50 in experiment [1] is 52.1 µM; in experiment [2], 90.3 µM; in experiment [3], 87.6 µM; in experiment [4], over 100 µM.
The matching figures for `C[C@]12CC[C@H]3[C@]4(C)CCC[C@@](C)(CO)[C@H]4CC[C@@]3(C1)[C@@H](O)/C2=N\O`: over 100 µM, over 100 µM, over 100 µM and over 100 µM.
The matching figures for `CCOC(=O)[C@]1(C)CCC[C@@]2(C)[C@@H]3CC[C@@]4(C)C[C@]3(CC[C@@H]21)[C@@H](CN)[C@@H]4O`: 4.01 µM, 5.02 µM, 15.3 µM and 12.2 µM.
As to `CCOC(=O)[C@]1(C)CCC[C@@]2(C)[C@@H]3CC[C@@]4(C)C[C@]3(CC[C@@H]21)[C@@H](O)[C@H]4NC(=O)[C@@H]1CCCN1`, the IC50 in experiment [1] was 60.7 µM; in experiment [2], 69.5 µM; in experiment [3] it was over 100 µM; in experiment [4], over 100 µM.
For the compound `CCOC(=O)[C@]1(C)CCC[C@@]2(C)[C@@H]3CC[C@@]4(C)C[C@]3(CC[C@@H]21)[C@@H](O)/C4=N\O`, the IC50 in experiment [1], in experiment [2], in experiment [3] and in experiment [4] was over 100 µM each time.
On to `CCOC(=O)[C@]1(C)CCC[C@@]2(C)[C@@H]3CC[C@]4(C)C=C(C=O)[C@@]3(CC[C@@H]21)C4`, for which the 50% inhibitory concentration (IC50) is over 100 µM in experiment [1], over 100 µM in experiment [2], 40.3 µM in experiment [3] and over 100 µM in experiment [4].
Take `CCOC(=O)[C@]1(C)CCC[C@@]2(C)[C@@H]3CC[C@@]4(C)C[C@]3(CC[C@@H]21)C(=O)[C@H]4NC(=S)Nc1ccccc1`: the half-inhibitory concentration (IC50) in experiment [1], in experiment [2], in experiment [3] and in experiment [4] was over 100 µM in each case.
With `CCOC(=O)[C@]1(C)CCC[C@@]2(C)[C@@H]3CC[C@@]4(C)C[C@]3(CC[C@@H]21)CC4=O`, the IC50 in experiment [1], in experiment [2], in experiment [3] and in experiment [4] was over 100 µM throughout.
In the case of `CCOC(=O)[C@]1(C)CCC[C@@]2(C)[C@@H]3CC[C@@]4(C)C[C@]3(CC[C@@H]21)C[C@H]4O`, the IC50 in experiment [1], in experiment [2], in experiment [3] and in experiment [4] was over 100 µM in each case.
As for `CCOC(=O)[C@]1(C)CCC[C@@]2(C)[C@@H]3CC[C@@]4(C)C[C@]3(CC[C@@H]21)[C@H](C=O)[C@H]4N1CCCC1`, the IC50 in experiment [1] was over 100 µM; in experiment [2] it was 30.3 µM; in experiment [3], over 100 µM; in experiment [4] it was over 100 µM.
Take `CCOC(=O)[C@]1(C)CCC[C@@]2(C)[C@@H]3CC[C@](C)(C#N)C[C@@]3(C(=O)O)CC[C@@H]21`: the IC50 in experiment [1], in experiment [2], in experiment [3] and in experiment [4] was over 100 µM in each case.
In the case of `CCOC(=O)[C@]1(C)CCC[C@@]2(C)[C@@H]3CC[C@@]4(C)C[C@]3(CC[C@@H]21)[C@H](CO)[C@H]4O`, the IC50 in experiment [1] is 91.6 µM; in experiment [2], 43.3 µM; in experiment [3] it was over 100 µM; in experiment [4] it was over 100 µM.
Take `CCOC(=O)[C@]1(C)CCC[C@@]2(C)[C@@H]3CC[C@@]4(C)C[C@]3(CC[C@@H]21)C(=O)[C@H]4NC(=O)[C@@H]1CCCN1`: the IC50 in experiment [1], in experiment [2], in experiment [3] and in experiment [4] was over 100 µM each time.
Turning to `CCOC(=O)[C@]1(C)CCC[C@@]2(C)[C@@H]3CC[C@](C)(C#N)C[C@@]3(C=O)CC[C@@H]21`, the IC50 in experiment [1], in experiment [2], in experiment [3] and in experiment [4] was over 100 µM each time.
As for `CCOC(=O)[C@]1(C)CCC[C@@]2(C)[C@@H]3CC[C@@]4(C)C[C@]3(CC[C@@H]21)C(=O)C4=O`, the IC50 in experiment [1], in experiment [2], in experiment [3] and in experiment [4] was over 100 µM each time.
Turning to `CCOC(=O)[C@]1(C)CCC[C@@]2(C)[C@@H]3CC[C@@]4(C)C[C@]3(CC[C@@H]21)[C@H](CNC(C)=O)[C@H]4OC(C)=O`, the IC50 in experiment [1], in experiment [2], in experiment [3] and in experiment [4] was over 100 µM in each case.
Turning to `CCOC(=O)[C@]1(C)CCC[C@@]2(C)[C@@H]3CC[C@@]4(C)C[C@]3(CC[C@@H]21)C(Br)C4=O` (some centres not stated), the IC50 in experiment [1], in experiment [2], in experiment [3] and in experiment [4] was over 100 µM each time.
`CCOC(=O)[C@]1(C)CCC[C@@]2(C)[C@@H]3CC[C@@]4(C)C[C@]3(CC[C@@H]21)C(=O)/C4=N\O`: the IC50 in experiment [1], in experiment [2], in experiment [3] and in experiment [4] was over 100 µM in each case.
`CCOC(=O)[C@]1(C)CCC[C@@]2(C)[C@@H]3CC[C@@]4(C)C[C@]3(CC[C@@H]21)[C@H](CNC(C)=O)[C@H]4O`: the IC50 was 21.2 µM in experiment [1], 13.3 µM in experiment [2], over 100 µM in experiment [3] and over 100 µM in experiment [4].
Regarding `CCOC(=O)[C@]1(C)CCC[C@@]2(C)[C@@H]3CC[C@@]4(C)C[C@]3(CC[C@@H]21)[C@H](C=O)[C@H]4O`, the IC50 in experiment [1] is 24.4 µM; in experiment [2], 26.5 µM; in experiment [3], over 100 µM; in experiment [4] it was over 100 µM.
As for `CCOC(=O)[C@]1(C)CCC[C@@]2(C)[C@@H]3CC[C@@]4(C)C[C@]3(CC[C@@H]21)[C@@H](O)[C@H]4N`, the IC50 came out at 19.3 µM in experiment [1], 41.3 µM in experiment [2], 25.4 µM in experiment [3] and 20.1 µM in experiment [4].
The matching figures for `CCOC(=O)[C@]1(C)CCC[C@@]2(C)[C@@H]3CC[C@@]4(C)C[C@]3(CC[C@@H]21)C(=O)OC4=O`: over 100 µM, over 100 µM, over 100 µM and over 100 µM.
The matching figures for `CCOC(=O)[C@]1(C)CCC[C@@]2(C)[C@@H]3CC[C@@]4(C)C[C@]3(CC[C@@H]21)C(=O)[C@H]4NC(=S)Nc1cc(C(F)(F)F)cc(C(F)(F)F)c1`: over 100 µM, over 100 µM, over 100 µM and over 100 µM.
The matching figures for `CCOC(=O)[C@]1(C)CCC[C@@]2(C)[C@@H]3CC[C@@]4(C)C[C@]3(CC[C@@H]21)[C@@H](O)[C@H]4NC(=S)Nc1cc(C(F)(F)F)cc(C(F)(F)F)c1`: 24.1 µM, 45.8 µM, 20.6 µM and 14.3 µM.
Consider `C[C@@]12CC[C@@H]3[C@@](CC[C@H]4[C@@]3(C)CCC[C@@]4(C)C(=O)O)(CC1=O)C2` [ISOSTEVIOL], for which the IC50 in experiment [1], in experiment [2], in experiment [3] and in experiment [4] was over 100 µM in each case.
Consider `CCOC(=O)[C@]1(C)CCC[C@@]2(C)[C@@H]3CC[C@@]4(C)C[C@]3(CC[C@@H]21)[C@@H](O)[C@H]4NC(=S)Nc1cccc2ccccc12`, for which the half-maximal inhibitory concentration (IC50) in experiment [1] was over 100 µM; in experiment [2], 90.9 µM; in experiment [3], over 100 µM; in experiment [4] it was over 100 µM.
Consider `CCOC(=O)[C@]1(C)CCC[C@@]2(C)[C@@H]3CC[C@@]4(C)C[C@]3(CC[C@@H]21)C(=O)[C@H]4NC(=S)Nc1cccc2ccccc12`, for which the half-inhibitory concentration (IC50) in experiment [1], in experiment [2], in experiment [3] and in experiment [4] was over 100 µM each time.
On to `CCOC(=O)[C@]1(C)CCC[C@@]2(C)[C@@H]3CC[C@](C)(C(N)=O)C[C@@]3(C(=O)O)CC[C@@H]21`, for which the IC50 in experiment [1], in experiment [2], in experiment [3] and in experiment [4] was over 100 µM each time.
For `CCOC(=O)[C@]1(C)CCC[C@@]2(C)[C@@H]3CC[C@@]4(C)C[C@]3(CC[C@@H]21)C(=O)[C@H]4O`, the IC50 in experiment [1], in experiment [2], in experiment [3] and in experiment [4] was over 100 µM each time.
Turning to `CCOC(=O)[C@]1(C)CCC[C@@]2(C)[C@@H]3CC[C@@]4(C)C[C@]3(CC[C@@H]21)[C@H](/C=N/O)[C@H]4O`, the IC50 is 56.6 µM in experiment [1], 17.9 µM in experiment [2], over 100 µM in experiment [3] and over 100 µM in experiment [4].
Take `CCOC(=O)[C@]1(C)CCC[C@@]2(C)[C@@H]3CC[C@@]4(C)C[C@]3(CC[C@@H]21)C(=O)[C@H]4N`: the IC50 was 97.2 µM in experiment [1], over 100 µM in experiment [2], over 100 µM in experiment [3] and over 100 µM in experiment [4].
On to `CCOC(=O)[C@]1(C)CCC[C@@]2(C)[C@@H]3CC[C@@]4(C)C[C@]3(CC[C@@H]21)[C@@H](O)[C@H]4NC(=S)Nc1ccccc1`, for which the 50% inhibitory concentration (IC50) in experiment [1] was over 100 µM; in experiment [2], 72.3 µM; in experiment [3], over 100 µM; in experiment [4], over 100 µM.
As for `CCOC(=O)[C@]1(C)CCC[C@@]2(C)[C@@H]3CC[C@](C)(C(=O)O)C[C@@]3(C(=O)O)CC[C@@H]21`, the IC50 in experiment [1], in experiment [2], in experiment [3] and in experiment [4] was over 100 µM each time.

As usually defined, the IC50 is the midpoint of a concentration-inhibition curve. Higher therefore signals a need for much substance.
